From ChEMBL document CHEMBL1124984, “Benzophenone dicarboxylic acid antagonists of leukotriene B4. 2. Structure-activity relationships of the lipophilic side chain” (J Med Chem, 1990)

Assays:
[1] = target: T1, Leukotriene B4 receptor (Homo sapiens) (UniProt Q9NPC1+Q15722); test: Antagonistic activity against Leukotriene B4 receptor by using [3H]- LTB4 as a radioligand at a concentration of 10e-6 M; type: functional
Summary of the method: (§1)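 Neutrophil suspensions (≥90% neutrophils, ≥90% viable) at 2 × 10^7 cells/mL in Hanks' balanced salt solution with 0.1% ovalbumin. Cells were incubated 10 min at 4 °C with compound in DMSO and [3H]LTB4 added as a 2.65 nM solution. Cells were spun 2 min through dibutyl/dinonyl phthalate (7:2) and the pellet counted by scintillation. Nonspecific binding was measured with >2000-fold excess unlabeled ligand. Results are % inhibition of specific binding, mean of ≥3 replicates.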

[2] = target: T1, Leukotriene B4 receptor (Homo sapiens); test: Antagonistic activity against Leukotriene B4 receptor by using [3H]- LTB4 as a radioligand at a concentration of 10e-5 M; type: functional; summary of the method: as §1
[3] = target: T1, Leukotriene B4 receptor (Homo sapiens); test: Antagonistic activity against Leukotriene B4 receptor by using [3H]- LTB4 as a radioligand at a concentration of 10e-7 M; type: functional; summary of the method: as §1
[4] = target: T1, Leukotriene B4 receptor (Homo sapiens); test: Antagonistic activity against Leukotriene B4 receptor by using [3H]- LTB4 as a radioligand at a concentration of 10e-8 M; type: functional; summary of the method: as §1
[5] = target: T2, Leukotriene B4 receptor 1 (Homo sapiens, UniProt Q15722); test: Inhibition of binding of B4 (LTB4) to its Leukotriene B4 receptor on intact human neutrophils at a concentration of 10e -7M.; summary of the method: as §1
T2 sequence (Q15722 whole entry): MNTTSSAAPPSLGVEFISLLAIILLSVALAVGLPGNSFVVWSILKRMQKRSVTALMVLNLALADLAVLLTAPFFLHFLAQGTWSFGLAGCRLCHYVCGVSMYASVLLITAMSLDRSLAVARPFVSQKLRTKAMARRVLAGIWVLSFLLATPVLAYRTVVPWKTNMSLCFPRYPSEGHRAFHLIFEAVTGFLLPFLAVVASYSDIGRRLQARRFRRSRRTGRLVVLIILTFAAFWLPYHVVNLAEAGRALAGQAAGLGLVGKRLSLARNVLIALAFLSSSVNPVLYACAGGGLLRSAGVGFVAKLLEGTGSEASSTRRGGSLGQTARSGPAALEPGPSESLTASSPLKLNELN

[6] = target: T2, Leukotriene B4 receptor 1; test: Inhibition of binding of B4 (LTB4) to Leukotriene B4 receptor on intact human neutrophils at a concentration of 10e -8M.; summary of the method: as §1
[7] = target: T2, Leukotriene B4 receptor 1; test: Inhibition of specific binding of [3H]LTB4 to Leukotriene B4 receptor in human neutrophils

T1 sequence (Q15722 whole entry, looked up): as the sequence (Q15722 whole entry) above
T1 sequence (Q9NPC1 whole entry, looked up): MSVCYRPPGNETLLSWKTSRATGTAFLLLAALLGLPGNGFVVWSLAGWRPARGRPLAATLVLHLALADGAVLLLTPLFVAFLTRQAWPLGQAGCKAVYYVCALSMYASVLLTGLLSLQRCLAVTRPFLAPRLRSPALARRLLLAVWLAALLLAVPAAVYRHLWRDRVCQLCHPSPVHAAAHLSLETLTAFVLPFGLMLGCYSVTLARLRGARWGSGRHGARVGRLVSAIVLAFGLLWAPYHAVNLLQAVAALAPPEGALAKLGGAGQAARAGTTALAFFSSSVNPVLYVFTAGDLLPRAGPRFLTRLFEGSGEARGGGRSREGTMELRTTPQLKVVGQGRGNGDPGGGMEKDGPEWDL

Row | inhibition [1] [%] | inhibition [2] [%] | inhibition [3] [%] | inhibition [4] [%] | inhibition [5] [%] | inhibition [6] [%] | IC50 [7] [nM] | Structure (SMILES)
1 | 3 | 31 |  |  |  |  |  | O=C(O)CCc1cc(C(=O)c2cccc(C(=O)O)c2)ccc1OCc1ccccc1
2 | 91 | 100 | 3 | 5 |  |  |  | COc1ccccc1CCCCCCOc1ccc(C(=O)c2cccc(C(=O)O)c2)cc1CCC(=O)O
3 | 96 |  | 73 | 24 |  |  |  | Cc1ccc(/C=C/CCCCOc2ccc(C(=O)c3cccc(C(=O)O)c3)cc2CCC(=O)O)cc1
4 | 100 | 100 | 88 | 25 |  |  |  | COc1ccccc1/C=C/CCCCOc1ccc(C(=O)c2cccc(C(=O)O)c2)cc1CCC(=O)O
5 | 90 | 100 | 45 | 9 |  |  |  | COc1ccc(C#CCCCCOc2ccc(C(=O)c3cccc(C(=O)O)c3)cc2CCC(=O)O)cc1
6 | 16 | 67 |  |  |  |  |  | O=C(O)CCc1cc(C(=O)c2cccc(C(=O)O)c2)ccc1OCCCCOc1ccccc1
7 | 92 | 100 | 34 | 3 |  |  |  | O=C(O)CCc1cc(C(=O)c2cccc(C(=O)O)c2)ccc1OCCCC/C=C/c1ccccc1
8 | 91 | 99 | 49 | 13 |  |  |  | COc1cccc(/C=C/CCCCOc2ccc(C(=O)c3cccc(C(=O)O)c3)cc2CCC(=O)O)c1
9 | 19 | 60 |  |  |  |  |  | O=C(O)CCc1cc(C(=O)c2cccc(C(=O)O)c2)ccc1OCCCc1ccccc1
10 | 60 | 95 |  |  | 7 |  |  | CCCCCCCCCCOc1ccc(C(=O)c2cccc(C(=O)O)c2)cc1CCC(=O)O
11 |  |  | 28 | 0 |  |  |  | O=C(O)CCc1cc(C(=O)c2cccc(C(=O)O)c2)ccc1OCCCCCCCCCCc1ccccc1
12 | 85 | 100 |  |  | 36 | 14 |  | O=C(O)CCc1cc(C(=O)c2cccc(C(=O)O)c2)ccc1OCCCCCCc1ccccc1
13 | 95 | 100 | 88 | 40 |  |  | 13.2 | COc1ccc(/C=C/CCCCOc2ccc(C(=O)c3cccc(C(=O)O)c3)cc2CCC(=O)O)cc1
14 | 77 | 100 | 22 | 6 |  |  |  | O=C(O)CCc1cc(C(=O)c2cccc(C(=O)O)c2)ccc1OCCCCCCc1ccc(F)cc1
15 | 89 | 98 | 60 | 31 |  |  |  | CS(=O)(=O)c1ccc(/C=C/CCCCOc2ccc(C(=O)c3cccc(C(=O)O)c3)cc2CCC(=O)O)cc1
16 | 7 | 0 |  |  |  |  |  | COc1ccc(C(=O)c2cccc(C(=O)O)c2)cc1CCC(=O)O
17 | 89 | 95 | 46 |  |  |  |  | COc1cccc(CCCCCCOc2ccc(C(=O)c3cccc(C(=O)O)c3)cc2CCC(=O)O)c1
18 | 95 | 99 | 86 | 36 |  |  |  | C[S+]([O-])c1ccc(/C=C/CCCCOc2ccc(C(=O)c3cccc(C(=O)O)c3)cc2CCC(=O)O)cc1 (stereo not drawn)

Row | inhibition [1] [%] | inhibition [2] [%] | inhibition [3] [%] | inhibition [4] [%] | inhibition [5] [%] | inhibition [6] [%] | IC50 [7] [nM] | Structure (SMILES)
19 | 0 | 22 |  |  |  |  |  | O=C(O)CCc1cc(C(=O)c2cccc(C(=O)O)c2)ccc1OCCCC[S+]([O-])c1ccccc1 (stereo not drawn)
20 | 96 | 100 | 66 | 20 |  |  |  | COc1ccc(/C=C/CCCCOc2ccc(C(=O)c3cccc(C(=O)O)c3)cc2CCC(=O)O)c(OC)c1
21 | 29 | 89 |  |  |  |  |  | O=C(O)CCc1cc(C(=O)c2cccc(C(=O)O)c2)ccc1OCCCCSc1ccccc1
22 | 93 | 100 | 42 | 15 |  |  |  | O=C(O)CCc1cc(C(=O)c2cccc(C(=O)O)c2)ccc1OCCCCCCc1ccc(Cl)cc1
23 | 96 | 100 | 68 | 18 |  |  |  | COc1ccc(CCCCCCOc2ccc(C(=O)c3cccc(C(=O)O)c3)cc2CCC(=O)O)cc1
24 | 4 | 18 |  |  |  |  |  | O=C(O)CCc1cc(C(=O)c2cccc(C(=O)O)c2)ccc1OCCCCS(=O)(=O)c1ccccc1
25 | 76 | 90 | 31 | 0 |  |  |  | COc1ccc(/C=C\CCCCOc2ccc(C(=O)c3cccc(C(=O)O)c3)cc2CCC(=O)O)cc1
26 | 35 | 87 |  |  | 0 | 0 |  | CCCCCCCCOc1ccc(C(=O)c2cccc(C(=O)O)c2)cc1CCC(=O)O
27 | 90 | 100 | 43 | 6 |  |  |  | O=C(O)CCc1cc(C(=O)c2cccc(C(=O)O)c2)ccc1OCCCCCCc1ccc(O)cc1
28 | 79 | 100 | 18 |  |  |  |  | CSc1ccc(/C=C/CCCCOc2ccc(C(=O)c3cccc(C(=O)O)c3)cc2CCC(=O)O)cc1
29 | 3 | 37 |  |  |  |  |  | O=C(O)CCc1cc(C(=O)c2cccc(C(=O)O)c2)ccc1OCCc1ccccc1
30 | 29 | 73 |  |  | 0 | 0 |  | CCCCCCCCCCCCCCOc1ccc(C(=O)c2cccc(C(=O)O)c2)cc1CCC(=O)O
31 | 21 | 78 |  |  |  |  |  | O=C(O)CCc1cc(C(=O)c2cccc(C(=O)O)c2)ccc1OCCCCc1ccccc1
32 | 10 | 56 |  |  | 0 | 0 |  | CCCCCCOc1ccc(C(=O)c2cccc(C(=O)O)c2)cc1CCC(=O)O
33 | 0 | 0 |  |  | 0 | 0 |  | CCOc1ccc(C(=O)c2cccc(C(=O)O)c2)cc1CCC(=O)O
34 |  | 72 |  |  |  |  |  | O=C(O)CCc1cc(C(=O)c2cccc(C(=O)O)c2)ccc1OCCCCc1cccs1
35 | 90 |  | 46 | 11 |  |  |  | CC(=O)c1ccc(CCCCCCOc2ccc(C(=O)c3cccc(C(=O)O)c3)cc2CCC(=O)O)cc1
